Results reported in ChEMBL document CHEMBL1140861, “Short antisense oligonucleotides with novel 2'-4' conformationaly restricted nucleoside analogues show improved potency without increased toxicity in animals” (J Med Chem, 2009).
Calls of active or inactive are those of the source. The calls are words filed in the database; no cut-off is given here.

Experiments:
bEND = assay: Reduction in mouse PTEN mRNA level expressed in mouse bEND cells; type: functional, cell-based
Outline: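 bEND mouse brain endothelial cells transfected with ASO using lipofectin; PTEN mRNA reduction measured over a dose range; IC50 taken from dose-response curves.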

Mus musculus [1] = species on record: Mus musculus; assay: Binding affinity to mouse PTEN mRNA assessed as melting temperature
Outline: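 Tm of ASO–RNA duplex, i.e. melting temperature of the ASO hybridised to its complementary RNA.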

Mus musculus [2] = assay: Reduction of PTEN mRNA level in ip dosed BALB/c mouse liver after 72 hrs; type: functional
Mus musculus [3] = assay: Reduction of PTEN mRNA level in BALB/c mouse liver at 37 mg/kg, ip after 72 hrs; type: functional, organism-based; parameters: dose 37 mg/kg
Mus musculus [4] = assay: Reduction of PTEN mRNA level in BALB/c mouse liver at 60 mg/kg, ip after 72 hrs; type: functional, organism-based; parameters: dose 60 mg/kg
Mus musculus [5] = assay: Hepatotoxicity in BALB/c mouse assessed as increase in liver ALT level at 60 mg/kg, ip after 72 hrs; type: toxicity, organism-based; parameters: dose 60 mg/kg, route intraperitoneal; conditions: in vivo

Compound	IC50 (bEND) [nM]	Tm (Mus musculus [1]) [°C]	ED50 (Mus musculus [2]) [mg/kg]	Activity (Mus musculus [3])	Activity (Mus musculus [4])	Activity (Mus musculus [5])
COC[C@@H]1O[C@H]2[C@H](n3cc(C)c(N)nc3=O)O[C@]1(COP(O)(=S)O[C@H]1[C@H]3O[C@@H](COC)[C@]1(COP(O)(=S)O[C@H]1C[C@H](n4cc(C)c(=O)[nH]c4=O)O[C@@H]1COP(O)(=S)O[C@H]1[C@@H](O)[C@H](n4cnc5c4N=CNC5N)O[C@@H]1COP(O)(=S)O[C@H]1[C@@H](O)[C@H](n4cnc5c(=O)[nH]c(N)nc54)O[C@@H]1COP(O)(=S)O[C@H]1[C@@H](O)[C@H](n4ccc(N)nc4=O)O[C@@H]1COP(O)(=S)O[C@H]1[C@@H](O)[C@H](n4cnc5c(N)ncnc54)O[C@@H]1COP(O)(=S)O[C@H]1[C@@H](O)[C@H](n4ccc(N)nc4=O)O[C@@H]1COP(O)(=S)O[C@H]1[C@@H](O)[C@H](n4cc(C)c(=O)[nH]c4=O)O[C@@H]1COP(O)(=S)O[C@H]1[C@@H](O)[C@H](n4cnc5c(=O)[nH]c(N)nc54)O[C@@H]1COP(O)(=S)O[C@H]1[C@@H](O)[C@H](n4cnc5c(=O)[nH]c(N)nc54)O[C@@H]1COP(O)(=S)O[C@H]1[C@@H](O)[C@H](n4ccc(N)nc4=O)O[C@@H]1COP(O)(=S)O[C@H]1[C@H]4O[C@@H](COC)[C@]1(COP(O)(=S)O[C@H]1[C@H]5O[C@@H](COC)[C@]1(CO)O[C@H]5n1ccc(=O)[nH]c1=O)O[C@H]4n1cc(C)c(N)nc1=O)O[C@H]3n1ccc(=O)[nH]c1=O)[C@H]2O (stereo partly drawn)	5	57.6	25	–	–	–
Cc1cn([C@@H]2O[C@@]3(COP(O)(=S)O[C@H]4[C@H]5OC[C@]4(COP(O)(=S)O[C@@H]4[C@H](O)[C@@H](COP(O)(=S)O[C@H]6[C@@H](O)[C@H](n7cnc8c(=O)[nH]c(N)nc87)O[C@@H]6COP(O)(=S)O[C@H]6[C@@H](O)[C@H](n7ccc(N)nc7=O)O[C@@H]6COP(O)(=S)O[C@H]6[C@@H](O)[C@H](n7ccc(N)nc7=O)O[C@@H]6COP(O)(=S)O[C@H]6C[C@H](n7cc(C)c(=O)[nH]c7=O)O[C@@H]6COP(O)(=S)O[C@H]6[C@@H](O)[C@H](n7ccc(N)nc7=O)O[C@@H]6COP(O)(=S)O[C@H]6C[C@H](n7cc(C)c(=O)[nH]c7=O)O[C@@H]6COP(O)(=S)O[C@H]6[C@@H](O)[C@H](n7cnc8c(=O)[nH]c(N)nc87)O[C@@H]6COP(O)(=S)O[C@H]6[C@@H](O)[C@H](n7cnc8c(=O)[nH]c(N)nc87)O[C@@H]6COP(O)(=S)O[C@H]6[C@@H](O)[C@H](n7cnc8c(N)ncnc87)O[C@@H]6COP(O)(=S)O[C@H]6[C@H]7OC[C@]6(COP(O)(=S)O[C@H]6[C@H]8OC[C@]6(COP(O)(=S)O[C@H]6[C@H]9OC[C@]6(CO)O[C@H]9n6cc(C)c(=O)[nH]c6=O)O[C@H]8n6cc(C)c(=O)[nH]c6=O)O[C@H]7n6cc(C)c(=O)[nH]c6=O)O[C@H]4n4cnc6c(N)ncnc64)O[C@H]5n4cc(C)c(=O)[nH]c4=O)CO[C@@H]2[C@@H]3O)c(=O)nc1N (stereo partly drawn)	–	–	–	Active	Active	Non-toxic
Cc1cn([C@@H]2O[C@@]3(COP(O)(=S)O[C@H]4[C@H]5OC[C@]4(CO)O[C@H]5n4cc(C)c(N)nc4=O)CO[C@@H]2[C@@H]3OP(O)(=S)OC[C@H]2O[C@@H](n3cnc4c(N)ncnc43)[C@H](O)[C@@H]2OP(O)(=S)OC[C@H]2O[C@@H](n3cnc4c(=O)[nH]c(N)nc43)[C@H](O)[C@@H]2OP(O)(=S)OC[C@H]2O[C@@H](n3cnc4c(=O)[nH]c(N)nc43)[C@H](O)[C@@H]2OP(O)(=S)OC[C@H]2O[C@@H](n3cc(C)c(=O)[nH]c3=O)C[C@@H]2OP(O)(=S)OC[C@H]2O[C@@H](n3ccc(N)nc3=O)[C@H](O)[C@@H]2OP(O)(=S)OC[C@H]2O[C@@H](n3ccc(N)nc3=O)[C@H](O)[C@@H]2OP(O)(=S)OC[C@H]2O[C@@H](n3ccc(N)nc3=O)[C@H](O)[C@@H]2OP(O)(=S)OC[C@H]2O[C@@H](n3cnc4c(=O)[nH]c(N)nc43)[C@H](O)[C@@H]2OP(O)(=S)OC[C@H]2O[C@@H](n3cnc4c(=O)[nH]c(N)nc43)[C@H](O)[C@@H]2OP(O)(=S)OC[C@H]2O[C@@H](n3cc(C)c(=O)[nH]c3=O)C[C@@H]2OP(O)(=S)OC[C@@]23CO[C@@H]([C@H](n4cc(C)c(=O)[nH]c4=O)O2)[C@@H]3OP(O)(=S)OC[C@@]23CO[C@@H]([C@H](n4ccc(N)nc4=O)O2)[C@@H]3O)c(=O)nc1N (stereo partly drawn)	–	–	–	Active	Active	Non-toxic
COCCO[C@@H]1[C@H](O)[C@@H](COP(O)(=S)O[C@H]2[C@@H](OCCOC)[C@H](n3cc(C)c(N)nc3=O)O[C@@H]2COP(O)(=S)O[C@H]2[C@@H](OCCOC)[C@H](n3cc(C)c(=O)[nH]c3=O)O[C@@H]2COP(O)(=S)O[C@H]2[C@@H](OCCOC)[C@H](n3cc(C)c(=O)[nH]c3=O)O[C@@H]2COP(O)(=S)O[C@H]2[C@@H](OCCOC)[C@H](n3cc(C)c(N)nc3=O)O[C@@H]2COP(O)(=S)O[C@H]2[C@@H](O)[C@H](n3cc(C)c(N)nc3=O)O[C@@H]2COP(O)(=S)O[C@H]2[C@@H](O)[C@H](n3cc(C)c(N)nc3=O)O[C@@H]2COP(O)(=S)O[C@H]2C[C@H](n3cc(C)c(=O)[nH]c3=O)O[C@@H]2COP(O)(=S)O[C@H]2[C@@H](O)[C@H](n3cnc4c(=O)[nH]c(N)nc43)O[C@@H]2COP(O)(=S)O[C@H]2[C@@H](O)[C@H](n3cnc4c(N)ncnc43)O[C@@H]2COP(O)(=S)O[C@@H]2[C@H](O)[C@@H](COP(O)(=S)O[C@H]3[C@@H](O)[C@H](n4cnc5c(=O)[nH]c(N)nc54)O[C@@H]3COP(O)(=S)O[C@H]3[C@@H](O)[C@H](n4cnc5c(=O)[nH]c(N)nc54)O[C@@H]3COP(O)(=S)O[C@H]3C[C@H](n4cc(C)c(=O)[nH]c4=O)O[C@@H]3COP(O)(=S)O[C@H]3C[C@H](n4cc(C)c(=O)[nH]c4=O)O[C@@H]3COP(O)(=S)O[C@H]3[C@@H](OCCOC)[C@H](n4cc(C)c(=O)[nH]c4=O)O[C@@H]3COP(O)(=S)O[C@H]3[C@@H](OCCOC)[C@H](n4cc(C)c(N)nc4=O)O[C@@H]3COP(O)(=S)O[C@H]3[C@@H](OCCOC)[C@H](n4ccc(N)nc4=O)O[C@@H]3COP(O)(=S)O[C@H]3[C@@H](OCCOC)[C@H](n4cc(C)c(N)nc4=O)O[C@@H]3COP(O)(=S)O[C@H]3[C@@H](OCCOC)[C@H](n4cc(C)c(N)nc4=O)O[C@@H]3CO)O[C@H]2n2cnc3c(N)ncnc32)O[C@H]1n1cc(C)c(N)nc1=O (stereo partly drawn)	–	–	–	Active	Active	Non-toxic
Cc1cn([C@@H]2O[C@@]3(COP(O)(=S)O[C@H]4[C@H]5OC[C@]4(COP(O)(=S)O[C@@H]4[C@H](O)[C@@H](COP(O)(=S)O[C@H]6[C@@H](O)[C@H](n7cnc8c(=O)[nH]c(N)nc87)O[C@@H]6COP(O)(=S)O[C@H]6[C@@H](O)[C@H](n7ccc(N)nc7=O)O[C@@H]6COP(O)(=S)O[C@H]6[C@@H](O)[C@H](n7ccc(N)nc7=O)O[C@@H]6COP(O)(=S)O[C@H]6C[C@H](n7cc(C)c(=O)[nH]c7=O)O[C@@H]6COP(O)(=S)O[C@H]6[C@@H](O)[C@H](n7ccc(N)nc7=O)O[C@@H]6COP(O)(=S)O[C@H]6C[C@H](n7cc(C)c(=O)[nH]c7=O)O[C@@H]6COP(O)(=S)O[C@H]6[C@@H](O)[C@H](n7cnc8c(=O)[nH]c(N)nc87)O[C@@H]6COP(O)(=S)O[C@H]6[C@@H](O)[C@H](n7cnc8c(=O)[nH]c(N)nc87)O[C@@H]6COP(O)(=S)O[C@H]6[C@@H](O)[C@H](n7cnc8c(N)ncnc87)O[C@@H]6COP(O)(=S)O[C@H]6[C@H]7OC[C@]6(COP(O)(=S)O[C@H]6[C@H]8OC[C@]6(COP(O)(=S)O[C@H]6[C@H]9OC[C@]6(CO)O[C@H]9n6cc(C)c(=O)[nH]c6=O)O[C@H]8n6cc(C)c(=O)[nH]c6=O)O[C@H]7n6cc(C)c(=O)[nH]c6=O)O[C@H]4n4cnc6c(N)ncnc64)O[C@H]5n4cc(C)c(=O)[nH]c4=O)CO[C@@H]2[C@@H]3OP(O)(=S)OC[C@@]23CO[C@@H]([C@H](n4cnc5c(=O)[nH]c(N)nc54)O2)[C@@H]3O)c(=O)nc1N (stereo partly drawn)	–	–	–	Active	Active	Non-toxic
Cc1cn([C@@H]2O[C@@]3(COP(O)(=S)O[C@H]4[C@H]5OC[C@]4(COP(O)(=S)O[C@@H]4[C@H](O)[C@@H](COP(O)(=S)O[C@H]6[C@@H](O)[C@H](n7cnc8c(=O)[nH]c(N)nc87)O[C@@H]6COP(O)(=S)O[C@H]6[C@@H](O)[C@H](n7ccc(N)nc7=O)O[C@@H]6COP(O)(=S)O[C@H]6[C@@H](O)[C@H](n7ccc(N)nc7=O)O[C@@H]6COP(O)(=S)O[C@H]6C[C@H](n7cc(C)c(=O)[nH]c7=O)O[C@@H]6COP(O)(=S)O[C@H]6[C@@H](O)[C@H](n7ccc(N)nc7=O)O[C@@H]6COP(O)(=S)O[C@H]6C[C@H](n7cc(C)c(=O)[nH]c7=O)O[C@@H]6COP(O)(=S)O[C@H]6[C@@H](O)[C@H](n7cnc8c(=O)[nH]c(N)nc87)O[C@@H]6COP(O)(=S)O[C@H]6[C@@H](O)[C@H](n7cnc8c(=O)[nH]c(N)nc87)O[C@@H]6COP(O)(=S)O[C@H]6[C@@H](O)[C@H](n7cnc8c(N)ncnc87)O[C@@H]6COP(O)(=S)O[C@H]6[C@H]7OC[C@]6(COP(O)(=S)O[C@H]6[C@H]8OC[C@]6(CO)O[C@H]8n6cc(C)c(=O)[nH]c6=O)O[C@H]7n6cc(C)c(=O)[nH]c6=O)O[C@H]4n4cnc6c(N)ncnc64)O[C@H]5n4cc(C)c(=O)[nH]c4=O)CO[C@@H]2[C@@H]3O)c(=O)nc1N (stereo partly drawn)	–	–	–	Active	Active	Non-toxic
